# Experimental data as given in ChEMBL document CHEMBL1156799, “Synthesis and biological evaluation of N-hydroxyphenylacrylamides and N-hydroxypyridin-2-ylacrylamides as novel histone deacetylase inhibitors” (J Med Chem, 2010).
# Assays:
# [1] = Metabolic stability in mouse hepatic microsomes at 1 uM after 30 mins at 37 degC; conditions: liver microsomes
# [2] = Metabolic stability in human hepatic microsomes at 1 uM after 30 mins at 37 degC; assay type: ADME; conditions: liver microsomes, read-out: Stability
# Outline: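 Compound at 1 μM preincubated 10 min at 37 °C in potassium phosphate buffer pH 7.4 with 0.5 mg/mL human or mouse hepatic microsomes; NADP/G6P/G6P-DH cofactor mix added; samples at 0 and 30 min analysed by LC-MS/MS (MRM, verapamil internal standard); % remaining = area 30 min/area 0 min × 100.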
# Mus musculus [3] = experiment: Volume of distribution at steady state in CD1 mouse at 5 mg/kg, iv; conditions: in vivo
# [4] = AUC (0 to infinity) in CD1 mouse at 5 mg/kg, iv; assay type: ADME, organism-based; design: time infinity, dose 5 mg/kg, route intravenous; conditions: plasma
# [5] = Oral bioavailability in CD1 mouse at 15 mg/kg; assay type: ADME, organism-based; conditions: in vivo
# Outline: (§1)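 Mice dosed orally by gavage at 15 mg/kg, compound in water at 3 mg/mL of the base; iv comparison dose 5 mg/kg in normal saline; 27-30 animals per group; plasma from serial blood samples, protein-precipitated, kept at -80 °C, quantified by LC/MS/MS.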
# [6] = Half life in CD1 mouse at 15 mg/kg, po; assay type: ADME, organism-based; design: dose 15 mg/kg, route oral; conditions: in vivo
# Outline: as §1
# [7] = Clearance in CD1 mouse at 5 mg/kg, iv; conditions: in vivo
# in vitro = conditions: human, liver microsomes
# Mus musculus [8] = organism: Mus musculus; experiment: Hepatic blood flow in mouse; assay type: ADME, organism-based, Liver
# [9] = Metabolic stability in mouse liver microsomes assessed as half life; assay type: ADME, Microsome
# [10] = AUC (0 to 24 hrs) in CD1 mouse at 5 mg/kg, iv; assay type: ADME, organism-based; design: time < 24 hr, dose 5 mg/kg, route intravenous; conditions: plasma
# Outline: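 Mice given single iv dose of 5 mg/kg, compound in normal saline at 1 mg/mL as rapid bolus; 27-30 animals per group; blood sampled at several times after dosing, plasma separated by centrifugation, proteins precipitated, stored -80 °C, analysed by LC/MS/MS (ESI).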
Compound,"remaining at 0.5 h, 1 µM [1]","remaining at 0.5 h, 1 µM [2]",Vdss (Mus musculus [3]),AUC(0-inf) [4],bioavailability [5],half-life [6],clearance [7],further results
O=C(CCCCCCC(=O)Nc1ccccc1)NO [VORINOSTAT],,,1.2 L/kg,657 ng·h/mL,12.1%,0.5 h,127 mL/min/kg,half-life (in vitro): 1 h; LBF (Mus musculus [8]): 90 mL/min/kg; half-life [9]: 0.467 h
CN1CCN(Cc2ccccc2C(=O)/C=C/c2cccc(/C=C/C(=O)NO)n2)CC1,40%,67%,,,,,,
CN1CCN(Cc2ccc(C(=O)/C=C/c3ccc(/C=C/C(=O)NO)nc3)cc2)CC1,56%,47%,31.9 L/kg,1050 ng·h/mL,5.5%,9.7 h,79.2 mL/min/kg,
CN1CCN(c2cccc(C(=O)/C=C/c3cccc(/C=C/C(=O)NO)c3)c2)CC1,7.2%,55%,,,,,,
O=C(/C=C/c1cccc(/C=C/C(=O)c2ccccc2)n1)NO,11%,38%,,,,,,
O=C(/C=C/c1ccc2c(c1)nc(CCc1ccccc1)n2CCN1CCCC1)NO,,,,,,,,half-life [9]: 0.05 h
O=C(/C=C/c1cccc(/C=C/C(=O)c2ccccc2)c1)NO,6%,9%,,,,,,
CN1CCN(c2ccc(C(=O)/C=C/c3ccc(/C=C/C(=O)NO)cc3)cc2)CC1,9.1%,33%,,,,,,
CN1CCN(Cc2cccc(C(=O)/C=C/c3ccc(/C=C/C(=O)NO)nc3)c2)CC1,46%,32%,28.4 L/kg,736 ng·h/mL,3.9%,6.7 h,113 mL/min/kg,
CN1CCN(c2ccccc2C(=O)/C=C/c2cccc(/C=C/C(=O)NO)n2)CC1,57%,58%,13.9 L/kg,1900 ng·h/mL,2.9%,8.6 h,44 mL/min/kg,
CN1CCN(c2ccccc2C(=O)/C=C/c2ccc(/C=C/C(=O)NO)nc2)CC1,61%,65%,2.1 L/kg,1400 ng·h/mL,6.3%,2.3 h,59.7 mL/min/kg,
CN1CCN(c2cccc(C(=O)/C=C/c3ccc(/C=C/C(=O)NO)cc3)c2)CC1,6.2%,44%,,,,,,
Cc1[nH]c2ccccc2c1CCNCc1ccc(/C=C/C(=O)NO)cc1 [PANOBINOSTAT],,,15.1 L/kg,273 ng·h/mL,4.6%,1.37 h,305 mL/min/kg,

# More lines, main results first:
"remaining at 0.5 h, 1 µM [1]","remaining at 0.5 h, 1 µM [2]",Vdss (Mus musculus [3]),AUC(0-inf) [4],bioavailability [5],half-life [6],clearance [7],Compound,further results
25%,39%,,,,,,CN1CCN(Cc2cccc(C(=O)/C=C/c3cccc(/C=C/C(=O)NO)c3)c2)CC1,
34%,38%,5.4 L/kg,698 ng·h/mL,18.1%,2 h,119 mL/min/kg,CN1CCN(c2ccccc2C(=O)/C=C/c2ccc(/C=C/C(=O)NO)cc2)CC1,
5.9%,40%,,,,,,CN1CCN(c2ccc(C(=O)/C=C/c3cccc(/C=C/C(=O)NO)c3)cc2)CC1,
44%,62%,,,,,,CN1CCN(c2ccccc2C(=O)/C=C/c2cccc(/C=C/C(=O)NO)c2)CC1,
33%,44%,,,,,,CN1CCN(Cc2ccc(C(=O)/C=C/c3cccc(/C=C/C(=O)NO)c3)cc2)CC1,
29%,35%,18.3 L/kg,1510 ng·h/mL,2%,8.5 h,55.3 mL/min/kg,CN1CCN(c2cccc(C(=O)/C=C/c3cccc(/C=C/C(=O)NO)n3)c2)CC1,
4.2%,56%,,,,,,CN1CCN(Cc2ccccc2C(=O)/C=C/c2ccc(/C=C/C(=O)NO)cc2)CC1,
53%,93%,11.7 L/kg,1490 ng·h/mL,4.5%,5.55 h,55.8 mL/min/kg,CN1CCN(Cc2ccccc2C(=O)/C=C/c2ccc(/C=C/C(=O)NO)nc2)CC1,
46%,51%,16.07 L/kg,,2.6%,7.3 h,29.2 mL/min/kg,CN1CCN(Cc2ccc(C(=O)/C=C/c3cccc(/C=C/C(=O)NO)n3)cc2)CC1,AUC(0-t) at 24 h [10]: 2520 ng·h/mL
17%,23%,,,,,,CN1CCN(Cc2cccc(C(=O)/C=C/c3ccc(/C=C/C(=O)NO)cc3)c2)CC1,
35%,62%,20.1 L/kg,849 ng·h/mL,3.1%,8.27 h,98 mL/min/kg,CN1CCN(Cc2ccccc2C(=O)/C=C/c2cccc(/C=C/C(=O)NO)c2)CC1,
3.8%,43%,,,,,,CN1CCN(c2ccc(C(=O)/C=C/c3ccc(/C=C/C(=O)NO)nc3)cc2)CC1,
6%,14%,,,,,,O=C(/C=C/c1ccc(/C=C/C(=O)c2ccccc2)cn1)NO,
40%,45%,,,,,,CN1CCN(Cc2cccc(C(=O)/C=C/c3cccc(/C=C/C(=O)NO)n3)c2)CC1,
19%,35%,,,,,,CN1CCN(c2ccc(C(=O)/C=C/c3cccc(/C=C/C(=O)NO)n3)cc2)CC1,
14%,16%,,,,,,O=C(/C=C/c1cc(/C=C/C(=O)c2ccccc2)ccn1)NO,
17%,61%,,,,,,CN1CCN(Cc2ccc(C(=O)/C=C/c3ccc(/C=C/C(=O)NO)cc3)cc2)CC1,
20%,41%,,,,,,CN1CCN(c2cccc(C(=O)/C=C/c3ccc(/C=C/C(=O)NO)nc3)c2)CC1,
,,5.03 L/kg,431 ng·h/mL,6.66%,1.21 h,193 mL/min/kg,O=C(/C=C/c1cccc(S(=O)(=O)Nc2ccccc2)c1)NO [BELINOSTAT],
2%,5%,,,,,,O=C(/C=C/c1ccc(/C=C/C(=O)c2ccccc2)cc1)NO,
